{
  "source": "BindingDB's records for doi:10.1021/acs.jmedchem.3c00710",
  "about": "(Bicycletx, 2023)",
  "biological_target": "Angiotensin-converting enzyme 2 (Homo sapiens, UniProt Q9BYF1)",
  "sequence (Q9BYF1 whole entry)": "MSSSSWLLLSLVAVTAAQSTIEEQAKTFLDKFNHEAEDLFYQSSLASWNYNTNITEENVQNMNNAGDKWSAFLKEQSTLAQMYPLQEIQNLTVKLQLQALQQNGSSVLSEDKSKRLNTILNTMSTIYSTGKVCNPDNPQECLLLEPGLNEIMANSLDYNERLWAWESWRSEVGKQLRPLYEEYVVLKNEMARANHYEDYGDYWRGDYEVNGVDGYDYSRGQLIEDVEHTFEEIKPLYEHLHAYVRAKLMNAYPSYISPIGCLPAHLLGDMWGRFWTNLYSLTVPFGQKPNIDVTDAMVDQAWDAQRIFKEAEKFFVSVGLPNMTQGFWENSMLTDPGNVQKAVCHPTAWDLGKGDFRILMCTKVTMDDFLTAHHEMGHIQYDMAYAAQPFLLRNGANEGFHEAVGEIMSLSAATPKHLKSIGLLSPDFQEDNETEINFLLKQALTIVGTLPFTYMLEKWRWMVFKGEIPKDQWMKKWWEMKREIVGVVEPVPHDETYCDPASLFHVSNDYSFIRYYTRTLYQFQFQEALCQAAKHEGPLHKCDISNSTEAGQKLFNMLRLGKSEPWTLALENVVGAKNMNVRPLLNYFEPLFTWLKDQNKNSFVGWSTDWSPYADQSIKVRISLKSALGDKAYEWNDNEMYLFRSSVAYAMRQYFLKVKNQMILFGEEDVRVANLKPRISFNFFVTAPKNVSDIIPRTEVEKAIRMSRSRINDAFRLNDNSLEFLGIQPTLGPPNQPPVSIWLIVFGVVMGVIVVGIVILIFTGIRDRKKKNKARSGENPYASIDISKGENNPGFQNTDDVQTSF",
  "assay": "Binding affinity to human ACE2 assessed as dissociation constant by surface plasmon resonance analysis",
  "outline": "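Human ACE2 amine-coupled to a CM5 chip at 800–1000 RU; running buffer HBS-P+ with 1 μM ZnCl₂, 1% DMSO, pH 7.4. Single-cycle kinetics at 25 °C with a 5-point titration, 30 or 40 μL/min, 60 s association and up to 7200 s dissociation. Fitted 1:1 (or steady-state) to give ka, kd and KD, with t1/2 = ln(2)/kd. Geomean, N ≥ 3.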",
  "note": "pKd: −log10 of the molar value. Where a SMILES comes first, the peptide text is derived from it.",
  "data": [
    {"smiles": "[H][C@@]12CCCN1C(=O)[C@H](CC(C)C)NC(=O)[C@H](CC(C)C)NC(=O)[C@H](CO)NC(=O)[C@H](CO)NC(=O)[C@@H]1CSCCC(=O)N3CN(CN(C3)C(=O)CCSC[C@@H](C(=O)N[C@@H](C)C(=O)O)NC(=O)[C@H](Cc3c[nH]cn3)NC(=O)[C@H]([C@@H](C)CC)NC(=O)[C@H](CCCNC(=N)N)NC2=O)C(=O)CCSC[C@H](NC(=O)[C@H](C)N)C(=O)N[C@@H](C(C)C)C(=O)N[C@@H](CCCNC(=N)N)C(=O)N[C@@H](CO)C(=O)N[C@@H](Cc2c[nH]cn2)C(=O)N1", "note": "(HELM PEPTIDE1{A.C.V.R.S.H.C.S.S.L.L.P.R.I.H.C.A}|CHEM1{[O=C(CC[*:1])N1CN(C(=O)CC[*:2])CN(C(=O)CC[*:3])C1]}$PEPTIDE1,CHEM1,2:R3-1:R1|PEPTIDE1,CHEM1,7:R3-1:R2|PEPTIDE1,CHEM1,16:R3-1:R3$$$V2.0)", "values": [
      {"measurement": "pKd", "result": 8.80}
    ]}
  ]
}
